Among the data in ChEMBL document CHEMBL4373711, “Development of 3,5-Dinitrophenyl-Containing 1,2,4-Triazoles and Their Trifluoromethyl Analogues as Highly Efficient Antitubercular Agents Inhibiting Decaprenylphosphoryl-β-d-ribofuranose 2'-Oxidase” (J Med Chem, 2019) are MIC99 values, retold here.

Each structure is given as a SMILES string. Values after ≈ are worked out from the molar mass of the structure shown.

Assay [1] relates to Mycobacterium tuberculosis. Nature of the assay: Antimycobacterial activity against multi-drug resistant Mycobacterium tuberculosis 8666/2010 after 21 days. Type of assay: functional. Particulars: 8666/2010, 504 h. The method in brief: (§1)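 M. tuberculosis strains (H37Rv and clinical MDR/XDR isolates) tested by microdilution in Šula's semisynthetic medium. Compounds were dissolved in DMSO and tested at 32 to 0.03 µM in twofold steps. Inoculum was a 1.0 McFarland suspension diluted 10-3. Plates were incubated at 37 °C and read at 14 and 21 days.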

Assay [2] relates to Mycobacterium tuberculosis. Nature of the assay: Antimycobacterial activity against multi-drug resistant Mycobacterium tuberculosis Praha 1 after 21 days. Type of assay: functional. Particulars: Praha 1, 504 h. An outline of the steps: as §1
For assay [3], the system named is Mycobacterium tuberculosis. Nature of the assay: microbe, parasite or virus in culture. To be noted: 234/2005, 336 h.
Assay [4] deals with Mycobacterium tuberculosis. Nature of the assay: Antimycobacterial activity against multi-drug resistant Mycobacterium tuberculosis 7357/1998 after 14 days. Format: functional. Particulars: 7357/1998, 336 h. An outline of the steps: as §1
Assay [5] deals with Mycobacterium tuberculosis. Nature of the assay: Antimycobacterial activity against multi-drug resistant Mycobacterium tuberculosis 234/2005 after 21 days. Format: functional. Particulars: 234/2005, 504 h. An outline of the steps:
as §1

Assay [6] deals with Mycobacterium tuberculosis. Nature of the assay: Antimycobacterial activity against multi-drug resistant Mycobacterium tuberculosis 9449/2007 after 14 days. Format: functional. Particulars: 9449/2007, 336 h. The method in brief: as §1
Assay [7] relates to Mycobacterium tuberculosis. Nature of the assay: Antimycobacterial activity against multi-drug resistant Mycobacterium tuberculosis Praha 4 after 14 days. To be noted: Praha 4, 336 h.
In assay [8] the test system is Mycobacterium tuberculosis. Nature of the assay: Antimycobacterial activity against multi-drug resistant Mycobacterium tuberculosis 7357/1998 after 21 days. Type of assay: functional. To be noted: 7357/1998, 504 h. An outline of the steps:
as §1

The subject of assay [9] is Mycobacterium tuberculosis. Nature of the assay: Antimycobacterial activity against multi-drug resistant Mycobacterium tuberculosis Praha 4 after 21 days. Format: functional. Particulars: Praha 4, 504 h. The method in brief: as §1
Assay [10] has as its system Mycobacterium tuberculosis. Nature of the assay: Antimycobacterial activity against multi-drug resistant Mycobacterium tuberculosis Praha 1 after 14 days. Format: functional. To be noted: Praha 1, 336 h. An outline of the steps: as §1
The test system of assay [11] is Mycobacterium tuberculosis. Nature of the assay: Antimycobacterial activity against multi-drug resistant Mycobacterium tuberculosis 9449/2007 after 21 days. Type of assay: functional. Particulars: 9449/2007, 504 h. The method in brief: as §1
Assay [12] deals with Mycobacterium tuberculosis. Nature of the assay: Antimycobacterial activity against multi-drug resistant Mycobacterium tuberculosis 8666/2010 after 14 days. To be noted: 8666/2010, 336 h. Type of assay: functional. An outline of the steps: as §1

In the case of `O=[N+]([O-])c1cc(-c2nnc(SCc3ccc(Cl)c(Cl)c3)n2Cc2ccccc2)cc([N+](=O)[O-])c1`, the MIC99 in assay [1], in assay [2], in assay [3], in assay [4], in assay [5] and in assay [6] was 0.25 µM (≈ 0.129 µg/mL) throughout. In addition, the MIC99 was 0.125 µM (≈ 0.0645 µg/mL) in [7]; 0.25 µM (≈ 0.129 µg/mL) in [8]; 0.125 µM (≈ 0.0645 µg/mL) in assay [9]; 0.25 µM (≈ 0.129 µg/mL) in [10]; 0.25 µM (≈ 0.129 µg/mL) in assay [11]; 0.25 µM (≈ 0.129 µg/mL) in assay [12].

Consider `Cn1c(SCc2ccc(Cl)cc2)nnc1-c1cc([N+](=O)[O-])cc([N+](=O)[O-])c1`, for which the MIC99 in assay [1], in assay [2], in assay [3], in [4], in assay [5] and in assay [6] was 0.125 µM (≈ 0.0507 µg/mL) each time. Further, the MIC99 in [7] was 0.06 µM (≈ 0.0243 µg/mL); in assay [8], 0.125 µM (≈ 0.0507 µg/mL); in assay [9] it was 0.125 µM (≈ 0.0507 µg/mL); in assay [10] it was 0.125 µM (≈ 0.0507 µg/mL); in [11], 0.125 µM (≈ 0.0507 µg/mL); in assay [12], 0.125 µM (≈ 0.0507 µg/mL).

On to `COc1ccc(CSc2nnc(-c3cc([N+](=O)[O-])cc(C(F)(F)F)c3)n2Cc2ccccc2)cc1`, for which the MIC99 in [1] came to 0.5 µM (≈ 0.25 µg/mL); in [2], 0.5 µM (≈ 0.25 µg/mL); in assay [3] it was 1 µM (≈ 0.501 µg/mL); in assay [4] it was 0.5 µM (≈ 0.25 µg/mL); in assay [5], 2 µM (≈ 1 µg/mL); in [6] it was 0.5 µM (≈ 0.25 µg/mL). In addition, the MIC99 in assay [7], in [8], in assay [9], in [10], in [11] and in assay [12] was 0.5 µM (≈ 0.25 µg/mL) in each case.

`O=[N+]([O-])c1cc(CSc2nnc(-c3ccc(Br)cc3)n2Cc2ccccc2)cc([N+](=O)[O-])c1`: the MIC99 in assay [1], in assay [2], in [3], in assay [4], in assay [5] and in assay [6] was 4 µM (≈ 2.11 µg/mL) each time. Besides, the MIC99 in [7] was 2 µM (≈ 1.05 µg/mL); in assay [8] it was 2 µM (≈ 1.05 µg/mL); in [9], 4 µM (≈ 2.11 µg/mL); in [10], 2 µM (≈ 1.05 µg/mL); in assay [11], 2 µM (≈ 1.05 µg/mL); in assay [12], 2 µM (≈ 1.05 µg/mL).
